The target of data set [1] is 5-hydroxytryptamine receptor 3A (Homo sapiens) (UniProt P46098). Nature of the data set: Antagonist activity at 5HT3 receptor in hybrid NG108-15 cells assessed as inhibition of 5HT-induced current treated 1 min prior to agonist treatment by electrophysiology. In kind it is functional, cell-based. In outline: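 NG108-15 cells grown in DMEM-HG with 5% FBS and HAT, then differentiated on polylysine glass with 2% DMSO for 48 h followed by ≥24 h with 1 mM dibutyryl-cAMP. Whole-cell recording at −60 mV in HEPES saline, pH 7.3, with a CsCl/CsMeSO3 pipette solution. 5-HT 50 µM applied by gravity every 2.5 min.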

The target of data set [2] is Alpha-2B adrenergic receptor (Homo sapiens, UniProt P18089). Nature of the data set: Displacement of [3H]RX821002 form human recombinant alpha2B adrenergic receptor. (Displacement assays read how much labelled ligand stays bound in the presence of the test substance.)
The target of data set [3] is 5-hydroxytryptamine receptor 4 (Mus musculus) (UniProt P97288). In words: Agonist activity at mouse 5HT4a receptor expressed in african green monkey COS7 cells assessed as cAMP release relative to serotonin. Particulars: COS-7. The data set is classed as functional, cell-based. In outline:
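Mouse 5-HT4(a) receptor transfected by electroporation into COS-7 cells (560 fmol/mg protein). Cells labelled 2 h at 37 °C with [3H]adenine, then exposed to increasing concentrations of test agent in 0.75 mM IBMX and 0.1 µM forskolin. cAMP measured as [3H]ATP→[3H]cAMP conversion after Dowex/alumina separation. Expressed as % of maximal 5-HT stimulation over basal. Mean of four independent experiments.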

The target in data set [4] is 5-hydroxytryptamine receptor 4 (Cavia porcellus) (UniProt O70528). In words: Displacement of [3H]GR-113808 from 5HT4 receptor in guinea pig striatum membrane at 1 uM. In kind it is cell membranes. In outline:
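Guinea pig membranes (15 µg protein/mL) incubated 30 min at 37 °C with 0.6 nM [3H]GR113808 in 50 mM HEPES, pH 7.4, with fixed test concentrations. Nonspecific binding defined with 10 µM serotonin.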

Data set [5] has as its target T1, 5-hydroxytryptamine receptor 2C (Homo sapiens, UniProt P28335).
T1 sequence (P28335 whole entry): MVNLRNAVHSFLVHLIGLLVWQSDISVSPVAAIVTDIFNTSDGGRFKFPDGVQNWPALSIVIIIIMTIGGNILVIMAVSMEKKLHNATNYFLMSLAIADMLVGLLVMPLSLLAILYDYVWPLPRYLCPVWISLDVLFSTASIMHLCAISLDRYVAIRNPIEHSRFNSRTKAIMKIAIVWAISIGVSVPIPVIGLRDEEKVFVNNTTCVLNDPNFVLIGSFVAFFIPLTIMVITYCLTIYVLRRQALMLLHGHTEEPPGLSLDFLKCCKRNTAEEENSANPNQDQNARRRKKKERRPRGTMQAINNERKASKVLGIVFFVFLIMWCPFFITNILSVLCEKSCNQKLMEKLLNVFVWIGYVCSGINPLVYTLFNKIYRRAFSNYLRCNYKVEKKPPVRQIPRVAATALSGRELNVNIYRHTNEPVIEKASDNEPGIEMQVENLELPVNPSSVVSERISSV
In words: Displacement of [3H]mesulergine from human recombinant 5HT2C receptor.

The subject of data set [6] is Mus musculus. In words: Acute toxicity in NMRI mouse assessed as induction of convulsions at 100 to 300 mg/kg, ip by CNS activity test. The data set is classed as organism-based, Central nervous system. On the set-up: dose 100-300 mg/kg, route intraperitoneal. To be noted: in vivo. A digest of the protocol:
(§1)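 Male NMRI mice (20–24 g) given ip drug in saline (10 mL/kg), groups of 4. Behavioural and neurological changes scored against controls by a standardized observation technique at 30 min, 3 h and 24 h post-dose. Approximate LD50 derived from deaths counted at 24 h.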

The subject of data set [7] is Mus musculus. In words: Antinociceptive activity against acetic acid-induced writhing in NMRI mouse assessed as number of stretches at 1 mg/kg, ip by writhing test. In kind it is functional. Particulars: route intraperitoneal. A digest of the protocol: (§2)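 Groups of 8 male NMRI mice (20–24 g). Compound or reference given ip in saline (10 mL/kg) 15 min before ip 0.6% aqueous acetic acid (10 mL/kg). Stretches (back arching, pelvic rotation, hind-limb extension) counted over 10 min, beginning 10 min after acid. ANOVA + Fisher PLSD versus control.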
(An intraperitoneal irritant provokes the stretching counted in writhing tests.)

The target in data set [8] is T2, 5-hydroxytryptamine receptor 1A (Homo sapiens, UniProt P08908).
T2 sequence (P08908 whole entry): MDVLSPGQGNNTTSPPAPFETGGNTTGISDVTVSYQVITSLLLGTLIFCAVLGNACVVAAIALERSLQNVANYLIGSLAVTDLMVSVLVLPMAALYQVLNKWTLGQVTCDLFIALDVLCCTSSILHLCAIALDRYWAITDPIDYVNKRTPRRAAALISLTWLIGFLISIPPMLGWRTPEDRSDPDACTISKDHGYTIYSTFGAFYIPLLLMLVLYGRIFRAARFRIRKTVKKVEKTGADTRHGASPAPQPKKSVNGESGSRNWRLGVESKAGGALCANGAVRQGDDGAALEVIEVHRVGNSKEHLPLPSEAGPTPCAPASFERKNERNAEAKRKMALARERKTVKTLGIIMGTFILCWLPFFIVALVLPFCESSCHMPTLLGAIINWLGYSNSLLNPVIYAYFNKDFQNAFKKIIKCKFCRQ
In words: Displacement of [3H]8OH-DPAT from human recombinant 5HT1A receptor.

The target of data set [9] is 5-hydroxytryptamine receptor 7 (Homo sapiens, UniProt P34969). In words: Displacement of [3H]LSD form human recombinant 5HT7 receptor. A digest of the protocol: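 Membranes from sf9 cells expressing human 5-HT6 (14 µg/mL) or 5-HT7 (38 µg/mL) incubated 90 min at 27 °C with 2 nM [3H]LSD in 50 mM Tris-HCl containing 10 mM MgSO4 and 0.5 mM EDTA. Nonspecific binding defined with clozapine (10 and 250 µM).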

In data set [10] the target is Alpha-1A adrenergic receptor (Homo sapiens, UniProt P35348). Nature of the data set: Displacement of [3H]prazosin form human recombinant alpha1A adrenergic receptor.
The test system of data set [11] is Mus musculus. In words: Toxicity in NMRI mouse assessed as spontaneous alteration performance ar 0.3 to 3 mg/kg, ip by Y-maze test. The data set is classed as organism-based. On the set-up: dose 0.3-3 mg/kg, route intraperitoneal. To be noted: in vivo. A digest of the protocol: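 Spontaneous alternation in male NMRI mice. Drug given ip in saline at 0.3, 1 and 3 mg/kg, 30 min before testing, with or without scopolamine 1 mg/kg. Four groups per dose: control, scopolamine, drug alone, drug+scopolamine. Alternation % = actual alternations/(total arm entries − 2) × 100. ANOVA plus Fisher PLSD.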

The test system of data set [12] is Mus musculus. In words: Antinociceptive activity against acetic acid-induced writhing in NMRI mouse assessed as number of stretches at 0.1 mg/kg, ip by writhing test. The data set is classed as functional. To be noted: route intraperitoneal. A digest of the protocol: as §2
A short description of data set [13]: Toxicity in ip dosed NMRI mouse. The data set is classed as organism-based. To be noted: in vivo. A digest of the protocol: as §1
The target in data set [14] is 5-hydroxytryptamine receptor 1D (Rattus norvegicus, UniProt P28565). In words: Displacement of [3H]5OH-tryptamine rat recombinant 5HT1D receptor.
For data set [15], the target named is 5-hydroxytryptamine receptor 5A (Homo sapiens, UniProt P47898). In words: Displacement of [3H]LSD form human recombinant 5HT5A receptor.

These results are taken from ChEMBL document CHEMBL1153939, “Novel antagonists of serotonin-4 receptors: synthesis and biological evaluation of pyrrolothienopyrazines” (Bioorg Med Chem, 2009).

Active and inactive are the calls of the source. The rule behind the calls is not given here. Bounds are passed on as bounds.

5-hydroxytryptamine receptor 7, sequence (P34969 whole entry): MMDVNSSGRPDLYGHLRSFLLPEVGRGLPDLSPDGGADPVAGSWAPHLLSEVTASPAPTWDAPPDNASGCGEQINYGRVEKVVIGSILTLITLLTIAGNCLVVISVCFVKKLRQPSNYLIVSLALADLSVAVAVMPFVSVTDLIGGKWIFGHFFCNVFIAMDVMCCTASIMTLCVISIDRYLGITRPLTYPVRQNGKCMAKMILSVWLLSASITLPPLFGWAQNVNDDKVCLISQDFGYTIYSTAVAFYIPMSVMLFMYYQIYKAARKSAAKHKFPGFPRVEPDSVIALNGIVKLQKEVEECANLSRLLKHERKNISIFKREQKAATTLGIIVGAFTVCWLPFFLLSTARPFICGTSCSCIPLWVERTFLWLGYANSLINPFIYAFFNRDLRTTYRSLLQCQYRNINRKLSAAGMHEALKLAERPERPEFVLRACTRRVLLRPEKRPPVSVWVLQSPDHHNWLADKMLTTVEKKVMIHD
Alpha-1A adrenergic receptor, sequence (P35348 whole entry): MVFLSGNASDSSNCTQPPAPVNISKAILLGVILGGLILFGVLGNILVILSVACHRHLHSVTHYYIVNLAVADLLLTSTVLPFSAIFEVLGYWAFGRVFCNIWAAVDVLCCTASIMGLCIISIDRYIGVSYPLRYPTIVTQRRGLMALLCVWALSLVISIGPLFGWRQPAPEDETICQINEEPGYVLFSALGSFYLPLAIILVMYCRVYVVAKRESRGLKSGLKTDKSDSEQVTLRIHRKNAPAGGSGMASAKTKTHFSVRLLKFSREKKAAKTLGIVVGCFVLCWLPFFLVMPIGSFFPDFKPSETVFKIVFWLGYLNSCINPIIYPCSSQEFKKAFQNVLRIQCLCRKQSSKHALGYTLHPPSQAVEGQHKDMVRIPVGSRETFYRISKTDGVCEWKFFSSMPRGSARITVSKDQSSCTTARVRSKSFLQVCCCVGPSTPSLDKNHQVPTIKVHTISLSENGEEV
5-hydroxytryptamine receptor 5A, sequence (P47898 whole entry): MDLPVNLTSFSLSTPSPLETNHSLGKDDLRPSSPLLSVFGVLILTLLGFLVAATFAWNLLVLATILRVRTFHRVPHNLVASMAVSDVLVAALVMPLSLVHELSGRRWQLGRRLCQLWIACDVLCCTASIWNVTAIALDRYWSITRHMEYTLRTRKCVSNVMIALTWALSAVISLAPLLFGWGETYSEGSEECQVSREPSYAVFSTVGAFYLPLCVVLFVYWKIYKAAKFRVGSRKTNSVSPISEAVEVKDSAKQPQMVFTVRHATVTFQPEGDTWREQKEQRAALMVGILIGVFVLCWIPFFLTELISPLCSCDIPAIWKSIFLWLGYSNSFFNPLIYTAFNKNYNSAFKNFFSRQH
5-hydroxytryptamine receptor 1D, sequence (P28565 whole entry): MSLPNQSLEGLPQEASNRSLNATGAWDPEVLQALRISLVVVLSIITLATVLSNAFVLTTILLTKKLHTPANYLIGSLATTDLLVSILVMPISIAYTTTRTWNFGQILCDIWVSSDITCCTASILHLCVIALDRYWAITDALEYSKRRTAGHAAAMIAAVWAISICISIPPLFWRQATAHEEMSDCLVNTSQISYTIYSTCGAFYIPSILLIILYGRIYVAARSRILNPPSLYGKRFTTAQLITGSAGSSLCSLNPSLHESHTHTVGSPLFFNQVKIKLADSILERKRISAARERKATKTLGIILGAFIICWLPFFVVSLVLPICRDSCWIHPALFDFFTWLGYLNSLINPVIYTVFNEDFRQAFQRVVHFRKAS
5-hydroxytryptamine receptor 4 (Cavia porcellus), sequence (O70528 whole entry): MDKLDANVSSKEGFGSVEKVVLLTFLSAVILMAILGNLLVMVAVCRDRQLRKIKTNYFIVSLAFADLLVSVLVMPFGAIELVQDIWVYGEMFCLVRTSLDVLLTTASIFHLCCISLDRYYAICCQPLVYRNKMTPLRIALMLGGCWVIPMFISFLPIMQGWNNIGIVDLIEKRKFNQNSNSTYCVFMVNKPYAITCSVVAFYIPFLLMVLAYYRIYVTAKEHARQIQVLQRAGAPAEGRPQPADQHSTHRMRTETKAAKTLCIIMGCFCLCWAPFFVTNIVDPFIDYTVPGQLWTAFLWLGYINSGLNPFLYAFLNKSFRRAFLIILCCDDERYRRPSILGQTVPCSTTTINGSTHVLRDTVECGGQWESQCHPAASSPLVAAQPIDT
Alpha-2B adrenergic receptor, sequence (P18089 whole entry): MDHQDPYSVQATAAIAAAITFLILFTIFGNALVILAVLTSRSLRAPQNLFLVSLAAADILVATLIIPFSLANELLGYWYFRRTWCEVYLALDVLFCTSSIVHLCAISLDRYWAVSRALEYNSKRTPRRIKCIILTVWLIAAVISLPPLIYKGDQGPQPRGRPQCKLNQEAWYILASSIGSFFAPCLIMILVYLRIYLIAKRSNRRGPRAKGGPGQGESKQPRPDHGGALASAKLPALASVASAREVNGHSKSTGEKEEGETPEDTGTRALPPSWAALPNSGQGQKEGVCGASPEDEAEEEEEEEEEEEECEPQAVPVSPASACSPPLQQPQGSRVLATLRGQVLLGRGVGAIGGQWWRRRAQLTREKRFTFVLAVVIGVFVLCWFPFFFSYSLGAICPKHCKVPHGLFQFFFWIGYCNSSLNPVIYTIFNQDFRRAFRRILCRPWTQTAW
5-hydroxytryptamine receptor 3A (Homo sapiens), sequence (P46098 whole entry): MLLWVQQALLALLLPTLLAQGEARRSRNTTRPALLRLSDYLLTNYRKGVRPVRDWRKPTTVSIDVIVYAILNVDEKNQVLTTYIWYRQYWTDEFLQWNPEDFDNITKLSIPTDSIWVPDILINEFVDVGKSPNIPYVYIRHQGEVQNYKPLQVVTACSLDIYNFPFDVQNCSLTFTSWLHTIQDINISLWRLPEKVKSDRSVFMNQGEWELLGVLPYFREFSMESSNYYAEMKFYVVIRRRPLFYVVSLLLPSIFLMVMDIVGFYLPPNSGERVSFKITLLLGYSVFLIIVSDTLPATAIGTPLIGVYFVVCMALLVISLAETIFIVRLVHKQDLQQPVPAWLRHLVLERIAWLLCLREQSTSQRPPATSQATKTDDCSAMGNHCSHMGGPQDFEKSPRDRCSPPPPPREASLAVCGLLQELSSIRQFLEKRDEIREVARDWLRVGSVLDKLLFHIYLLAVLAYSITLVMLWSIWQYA
5-hydroxytryptamine receptor 4 (Mus musculus), sequence (P97288 whole entry): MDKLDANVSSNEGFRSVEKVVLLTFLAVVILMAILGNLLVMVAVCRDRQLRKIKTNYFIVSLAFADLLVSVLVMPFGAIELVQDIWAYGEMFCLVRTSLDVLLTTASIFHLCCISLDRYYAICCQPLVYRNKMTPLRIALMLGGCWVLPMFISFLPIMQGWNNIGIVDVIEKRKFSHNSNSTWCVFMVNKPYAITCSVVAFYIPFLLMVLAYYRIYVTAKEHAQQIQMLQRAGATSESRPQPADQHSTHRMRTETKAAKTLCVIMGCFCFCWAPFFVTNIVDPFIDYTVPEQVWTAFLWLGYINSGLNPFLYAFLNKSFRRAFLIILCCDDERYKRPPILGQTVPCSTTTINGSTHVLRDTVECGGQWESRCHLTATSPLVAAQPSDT

The IC50 is the point on the concentration scale where inhibition reaches its midpoint. By inhibition is commonly meant the percentage by which the read-out fell short of the control. One may read the LD50 as the dose expected to kill half of the subjects tested. In the case of `CCCN1CCC(COc2nc3scc(C)c3n3cccc23)CC1`, the result in data set [1] was inactive. For the same molecule, the IC50 in data set [2] is 955 nM; in data set [5], 72.4 nM; in data set [8], 5010 nM; in data set [9], > 1000 nM; in data set [10], 74.1 nM; in [14], 4570 nM. Further, the half-maximal inhibitory concentration (IC50) in data set [15] was > 10000 nM. Further, the Activity in [3] is 20%; in the data set with Mus musculus [6], “Toxic”; with Mus musculus [7], 7.6; with Mus musculus [11], “Non-toxic”; in the data set on Mus musculus [12], 12.5. This molecule registered an inhibition in data set [4] of 100%. The molecule further showed an LD50 in data set [13] of 200 mg/kg.
